# Measured values pooled from the literature.
# Compare with care: the assays were run in different laboratories.
# Route: intravenous
SMILES,species,sample,dose,setting,quantity,value
Cc1cc(C)nc(Nc2ncc(C(=O)NCCc3c(C)[nH]c4ccccc34)cn2)c1,Sprague-Dawley rat,plasma,,,clearance,81 mL/min/kg
O=C(O)CCCO,male Sprague-Dawley rat,urine,600 mg/kg,,renal clearance,1.89 mL/min/kg
CCCC[C@@H]1NC(=O)[C@H](Cc2ccc(O)cc2)NC(=O)[C@@H]2CCCN2C(=O)[C@H](CC(=O)O)NC(=O)[C@H](C)NC(=O)[C@H](Cc2ccccc2)NC(=O)[C@@H]2CSCCC(=O)N3CN(CN(C3)C(=O)CCSC[C@@H](C(=O)N[C@@H](C)C(N)=O)NC1=O)C(=O)CCSC[C@H](NC(=O)[C@H](C)NC(C)=O)C(=O)N[C@@H]([C@@H](C)CC)C(=O)N[C@@H](CCC(=O)O)C(=O)N[C@@H](CCC(=O)O)C(=O)N[C@H](CCCCNC(=O)CCc1cn(CCOCCOCCOCCN(CCOCCOCCOCCC(=O)N[C@H]3CSCCC(=O)N4CN5CN(C4)C(=O)CCSC[C@H](NC(=O)[C@@H](CC(=O)O)NC(=O)[C@H](Cc4cccc6ccccc46)NC(=O)[C@@H]4CCCN4C3=O)C(=O)N[C@@H](CCSC)C(=O)N[C@@H](CCCCNC(=N)N)C(=O)N[C@@H](CC(=O)O)C(=O)N[C@@H](Cc3c[nH]c4ccccc34)C(=O)N[C@@H](CO)C(=O)N[C@@H]([C@@H](C)O)C(=O)N3CCC[C@H]3C(=O)N3C[C@H](O)C[C@H]3C(=O)N[C@@H](Cc3c[nH]c4ccccc34)C(=O)N[C@H](C(N)=O)CSCCC5=O)CCOCCOCCOCCn3cc(CCC(=O)NCCCC[C@H]4NC(=O)[C@H](CCC(=O)O)NC(=O)[C@H](CCC(=O)O)NC(=O)[C@H]([C@@H](C)CC)NC(=O)[C@@H](NC(=O)[C@H](C)NC(C)=O)CSCCC(=O)N5CN6CN(C5)C(=O)CCSC[C@H](NC(=O)[C@H](Cc5ccc(O)cc5)NC(=O)[C@H](CCC(N)=O)NC4=O)C(=O)N[C@@H](Cc4ccccc4)C(=O)N[C@@H](C)C(=O)N[C@@H](CC(=O)O)C(=O)N4CCC[C@H]4C(=O)N[C@@H](Cc4ccc(O)cc4)C(=O)N[C@@H](CCCC)C(=O)N[C@H](C(=O)N[C@@H](C)C(N)=O)CSCCC6=O)nn3)nn1)C(=O)N[C@@H](CCC(N)=O)C(=O)N[C@@H](Cc1ccc(O)cc1)C(=O)N2,rat,plasma,2 mg/kg,,clearance,9.8 mL/min/kg
C[C@H](C(=O)N[C@H]1COc2ccccc2[C@@H]1S(C)(=O)=O)c1ccc(F)cc1,male Sprague-Dawley rat,plasma,0.5 mg/kg,,clearance,10 mL/min/kg
CN(C)C(=O)Oc1cc(OC(=O)N(C)C)cc(-c2cc3ccc(O)cc3o2)c1,male rat,plasma,5 mg/kg,,clearance,140 mL/min/kg
[2H]C([2H])(c1cc(F)c(F)cc1F)n1c(=O)n(Cc2ncn(C)n2)c(=O)[nH]/c1=N\c1cc2cn(C)nc2cc1Cl,male Sprague-Dawley rat,plasma,5 mg/kg,,clearance,1.11 mL/min/kg
N=c1c2c(-c3ccccc3)c(-c3ccccc3)n(Cc3ccccc3)c2ncn1[C@H]1CC[C@H](O)CC1,male Sprague-Dawley rat,plasma,2 mg/kg,single dose,clearance,19.6 mL/min/kg
CCCC[C@@H]1NC(=O)[C@H](Cc2ccc(O)cc2)NC(=O)[C@@H]2CCCN2C(=O)[C@H](CC(=O)O)NC(=O)[C@H](C)NC(=O)[C@H](Cc2ccccc2)NC(=O)[C@@H]2CSCCC(=O)N3CN(CN(C3)C(=O)CCSC[C@H](NC(C)=O)C(=O)N[C@@H](CC(C)(C)C)C(=O)N[C@@H](CCC(=O)O)C(=O)N[C@@H](CCC(=O)O)C(=O)N[C@H](CCCCNC(=O)CCc3cn(CCOCCOCCOCCN(CCOCCOCCOCCC(=O)N[C@H]4CSCCC(=O)N5CN6CN(C5)C(=O)CCSC[C@H](NC(=O)[C@@H](CC(=O)O)NC(=O)[C@H](Cc5cccc7ccccc57)NC(=O)[C@@H]5CCCN5C4=O)C(=O)N[C@@H](CCSC)C(=O)N[C@@H](CCCCNC(=N)N)C(=O)N[C@@H](CC(=O)O)C(=O)N[C@@H](Cc4c[nH]c5ccccc45)C(=O)N[C@@H](CO)C(=O)N[C@@H]([C@@H](C)O)C(=O)N4CCC[C@H]4C(=O)N4C[C@H](O)C[C@H]4C(=O)N[C@@H](Cc4c[nH]c5ccccc45)C(=O)N[C@H](C(N)=O)CSCCC6=O)CCOCCOCCOCCn4cc(CCC(=O)NCCCC[C@H]5NC(=O)[C@H](CCC(=O)O)NC(=O)[C@H](CCC(=O)O)NC(=O)[C@H](CC(C)(C)C)NC(=O)[C@@H](NC(C)=O)CSCCC(=O)N6CN7CN(C6)C(=O)CCSC[C@H](NC(=O)[C@H](Cc6ccc(O)cc6)NC(=O)[C@@H]6CCCN6C5=O)C(=O)N[C@@H](Cc5ccccc5)C(=O)N[C@@H](C)C(=O)N[C@@H](CC(=O)O)C(=O)N5CCC[C@H]5C(=O)N[C@@H](Cc5ccc(O)cc5)C(=O)N[C@@H](CCCC)C(=O)N[C@H](C(N)=O)CSCCC7=O)nn4)nn3)C(=O)N3CCC[C@H]3C(=O)N[C@@H](Cc3ccc(O)cc3)C(=O)N2)C(=O)CCSC[C@@H](C(N)=O)NC1=O,rat,plasma,2 mg/kg,,clearance,11 mL/min/kg
CCCCCCCC(=O)N[C@@H](CCCCN)C(=O)N[C@@H](CCCCN)C(=O)N[C@@H](C)C(=O)N[C@@H](CC(C)C)C(=O)N[C@@H](CCCCN)C(=O)N[C@@H](CC(C)C)C(=O)N[C@@H](C)C(=O)N[C@@H](CCCCN)C(=O)N[C@@H](CCCCN)C(=O)N1CCC[C@H]1C(=O)N[C@@H](CC(C)C)C(=O)N[C@@H](CCCCN)C(=O)N[C@@H](CC(C)C)C(=O)N[C@@H](CC(C)C)C(=O)N[C@@H](CCCCN)C(N)=O,male Sprague-Dawley rat,blood,3 mg/kg,infusion,clearance,192 mL/min/kg
Cn1cnc(Cn2c(=O)[nH]/c(=N\c3cc4cn(C)nc4cc3Cl)n(Cc3cc(F)c(F)cc3F)c2=O)n1,male Sprague-Dawley rat,plasma,5 mg/kg,,clearance,1.03 mL/min/kg
O=C1c2cc(COc3ccccc3)nn2CCC1c1ccc(F)cc1 (stereo not drawn),male Sprague-Dawley rat,plasma,0.2 mg/kg,,clearance,120 mL/min/kg
CCCC[C@@H]1NC(=O)[C@H](Cc2ccc(O)cc2)NC(=O)[C@@H]2CCCN2C(=O)[C@H](CC(=O)O)NC(=O)[C@H](C)NC(=O)[C@H](Cc2ccccc2)NC(=O)[C@@H]2CSCCC(=O)N3CN(CN(C3)C(=O)CCSC[C@@H](C(=O)N[C@@H](CNC(=O)CCc3cn(CCOCCOCCOCCN(CCOCCOCCOCCC(=O)N[C@H]4CSCCC(=O)N5CN6CN(C5)C(=O)CCSC[C@H](NC(=O)[C@@H](CC(=O)O)NC(=O)[C@H](Cc5cccc7ccccc57)NC(=O)[C@@H]5CCCN5C4=O)C(=O)N[C@@H](CCSC)C(=O)N[C@@H](CCCCNC(=N)N)C(=O)N[C@@H](CC(=O)O)C(=O)N[C@@H](Cc4c[nH]c5ccccc45)C(=O)N[C@@H](CO)C(=O)N[C@@H]([C@@H](C)O)C(=O)N4CCC[C@H]4C(=O)N4C[C@H](O)C[C@H]4C(=O)N[C@@H](Cc4c[nH]c5ccccc45)C(=O)N[C@H](C(N)=O)CSCCC6=O)CCOCCOCCOCCn4cc(CCC(=O)NC[C@H](NC(=O)[C@@H]5CSCCC(=O)N6CN7CN(C6)C(=O)CCSC[C@H](NC(=O)[C@H](Cc6ccc(O)cc6)NC(=O)[C@@H]6CCCN6C(=O)[C@@H](C)NC(=O)[C@H](CCC(=O)O)NC(=O)[C@@H]6CCCN6C(=O)[C@H](CC(C)(C)C)NC(=O)[C@@H](NC(C)=O)CSCCC7=O)C(=O)N[C@@H](Cc6ccccc6)C(=O)N[C@@H](C)C(=O)N[C@@H](CC(=O)O)C(=O)N6CCC[C@H]6C(=O)N[C@@H](Cc6ccc(O)cc6)C(=O)N[C@@H](CCCC)C(=O)N5)C(N)=O)nn4)nn3)C(N)=O)NC1=O)C(=O)CCSC[C@H](NC(C)=O)C(=O)N[C@@H](CC(C)(C)C)C(=O)N1CCC[C@H]1C(=O)N[C@@H](CCC(=O)O)C(=O)N[C@H](C)C(=O)N1CCC[C@H]1C(=O)N[C@@H](Cc1ccc(O)cc1)C(=O)N2,rat,plasma,2 mg/kg,,clearance,8.7 mL/min/kg
